This is an account of results in ChEMBL document CHEMBL1121659 (J Med Chem, 1981).

As a reminder, the LD50 is the dose expected to kill half of the subjects tested. The low end stands for greater toxicity, the high end for lower toxicity. As usually defined, the Kp is the ratio of the level in a tissue or fluid to that in plasma or blood.

The nature of series [1]: Compound at the dose 10 mg/kg administered intraperitoneally was evaluated for the excretion rate in rats in 7 days through feces. The note with it: rat, faeces, ip, read-out: Excretion. Also on record: dose 10 mg/kg, route intraperitoneal. Format: ADME, organism-based. In short, it runs like this:
(§1)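 Male Wistar rats (150–330 g) in individual metabolic cages received [14C] compound 10 mg/kg ip in propylene glycol (5 mL/kg), n=4. Urine and feces were collected for 7 days. Urine was diluted with EtOH and counted directly. Fecal EtOH homogenates were dried, combusted and counted as trapped 14CO2.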

Series [2] has as its system Mus musculus. The series can be described thus: Time to first twitch in intravenous pentylenetetrazole test in mice at 300 mg/kg for 48 hr time of test. Format: functional. The gist of the method:
(§2)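 Carworth Farm No. 1 mice (average 20 g) were dosed ip. At set times afterwards, 0.5% pentylenetetrazol in heparinized saline was infused into the tail vein at 0.34 mL/min. Time to first twitch was recorded in individual mice, with observation to 240 s.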

Series [3] in a line: Compound at the dose 10 mg/kg administered intraperitoneally was evaluated for the excretion rate in rats in 7 days through urine. It is filed as ADME, organism-based. Also on record: dose 10 mg/kg, route intraperitoneal. The note with it: rat, ip, read-out: Excretion. The gist of the method: as §1
The nature of series [4]: Compound was evaluated for the Brain levels at 24 h in the Swiss webster mouse when administered at the […]. Format: ADME, organism-based. To be noted: read-out: Plasma level. In short, it runs like this: (§3)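 Swiss Webster mice (20–30 g) received [14C] compound 10 mg/kg ip. Four animals were killed at each of 12, 18, 24, 36, 48 and 72 h. Radioactivity was measured in plasma and brain, and the plasma elimination half-life was derived from these levels.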

Series [5] relates to Mus musculus. Briefly: Time to first twitch in intravenous pentylenetetrazole test in mice at 100 mg/kg for 96 hr time of test. Format: functional. In short, it runs like this:
as §2

Series [6] can be described thus: Compound was evaluated for the average apparent volume of distribution when administered through intravenous route. To be noted: in vivo, read-out: Vd app. Format: ADME, organism-based. In short, it runs like this: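 Male Wistar rats under pentobarbital (25 mg/kg ip) received [14C] compound 5 mg/kg iv in propylene glycol–0.1 N NaOH (1:1). Dosing was by jugular infusion, or by tail vein for later time points.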

In series [7] the test system is Mus musculus. Briefly: Time to first twitch in intravenous pentylenetetrazole test in mice at 300 mg/kg for 30 hr time of test. It is filed as functional. The gist of the method: as §2
In series [8] the test system is Mus musculus. Briefly: Time to first twitch in intravenous pentylenetetrazole test in mice at 500 mg/kg for 24 hr time of test. Format: functional. The gist of the method:
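Carworth Farm no. 1 mice (av wt 20 g) given the compound ip; at the designated time afterwards, 0.5% pentylenetetrazol in heparinized saline was infused into the tail vein at 0.34 mL/min. Time to first twitch (minimal excitation) was recorded for individual mice, observed up to 240 s.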

Series [9] in a line: Compound was evaluated for the plasma level at 18 hr in the Swiss webster mouse when administered at the […]. It is filed as ADME. The note with it: read-out: Plasma level. The gist of the method:
as §3

The nature of series [10]: Compound was evaluated for the toxicity in mouse on 7 th day when administered through Oral route. Format: organism-based. The note with it: in vivo. The gist of the method: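 Male Swiss Webster mice (20–40 g) dosed in propylene glycol (10–20 mL/kg), ip at 10, 20, 50, 100 and 200 mg/kg or po at 100 and 200 mg/kg. Ten mice per dose level, observed for toxicity for 1 week. LD50 taken at 7 days.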

Series [11] can be described thus: Compound was evaluated for the tissue levels after 1 hour of administration of 5 mg/kg through intravenous route, the given data is tissue/plasma ratios liver. Details: dose 5 mg/kg, route intravenous. Format: ADME, organism-based. In short, it runs like this: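 Anesthetized male Wistar rats received [14C] compound 5 mg/kg by slow jugular infusion in propylene glycol–0.1 N NaOH (1:1). Tissues were taken at 1 h, four per group, rinsed, blotted and weighed. Fat, muscle and red cells were combusted directly, other organs after EtOH homogenization. Tissue/plasma 14C ratios were computed.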

Series [12] relates to Mus musculus. Briefly: Time to first twitch in intravenous pentylenetetrazole test in mice at 1000 mg/kg for 24 hr time of test. It is filed as functional. The gist of the method:
as §2

Series [13] concerns Mus musculus. The series can be described thus: Time to first twitch in intravenous pentylenetetrazole test in mice at 200 mg/kg for 96 hr time of test. It is filed as functional. In short, it runs like this:
as §2

Series [14] has as its system Mus musculus. The series can be described thus: Compound was evaluated for the neurotoxicity after intraperitoneal administration at 24 hours. The note with it: in vivo, ip. It is filed as organism-based. In short, it runs like this: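 Rotarod ataxia test in Carworth Farm No. 1 mice, run by the ADD program. Dosed ip in aqueous 30% PEG 400. Neurological deficit scored at 24 and 48 h after doses up to 1000 mg/kg.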

Series [15] relates to Mus musculus. The series can be described thus: Time to first twitch in intravenous pentylenetetrazole test in mice at 100 mg/kg for 72 hr time of test. It is filed as functional. In short, it runs like this: as §2

With `O=C1NC(=O)C(c2ccc(C(F)(F)F)cc2)(c2ccc(C(F)(F)F)cc2)N1`, the dose excreted at 168 h in series [1] worked out at 67%; in [3] it was 0.3%. Further, the Time worked out at 32.4 s in series [2]; 27.5 s in [5]; 22 s in [7]; 27.3 s in series [8]; 25.5 s in series [12]; 34.5 s in [13]. In addition, in series [15], the Time is 27.1 s. Moreover, the concentration at 24 h in series [4] worked out at 3500 ng/mL. In series [6], the Vd is 0.42 L/kg. In series [9], the concentration at 18 h came to 27000 ng/mL. This compound returned an LD50 at 7 days in series [10] of 100 mg/kg. Moreover, the Kp at 1 h in series [11] worked out at 0.96. The compound further gave a Toxic dose in series [14] of 750 mg/kg.
